Laboratory results from ChEMBL document CHEMBL4513216, “Probing the Open Global Health Chemical Diversity Library for Multistage-Active Starting Points for Next-Generation Antimalarials” (ACS Infect Dis, 2020).

Experiment: Toxicity liver stage against HepG2, at 10uM
Assay type: cell-based
Parameters: test concentration 10 uM, cell line HepG2-A16-CD81EGFP
Settings: human, HepG2-A16-CD81EGFP cells; read-out: INHIBITION
How it was run: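 Uninfected HepG2-A16-CD81EGFP cells, 3 × 10^3 per well, 1536-well, plated on prespotted compound at 10 μM final, parasite-free screening media added to match infected plates; puromycin 10 μM positive, DMSO 0.5% negative; run in parallel with 48 h PbLuc assay at 37 °C, 5% CO2; viability by CellTiter-Glo luminescence, normalized to controls.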

| SMILES | cytotoxicity at 10 µM [%] |
| --- | --- |
| Cc1nc(N2CCCC2)ncc1C(=O)Nc1ccc(Br)cc1 | -1.85 |
| Cc1cccc(C2CCCCCN2Cc2cn(C)nc2C)c1 (configuration not stated) | -1.17 |
| CCS(=O)(=O)N1CC(=O)N(CCOc2ccccc2)CC(O)C1 (configuration not stated) | -0.739 |
| CC(=O)c1cn(CCC(=O)NCCCC(=O)O)c2ccccc12 | -1.63 |
| CSc1c(CC(=O)O)n(C)c2ccccc12 | 3.79 |
| COCCc1nnc(NC(=O)CCCc2ccccc2)o1 | -4.34 |
| COc1ccc(S(=O)(=O)NCC(C)(O)c2cccs2)cc1Cl (configuration not stated) | -11.5 |
| CCSc1ccccc1C(=O)N1CC2(COC(C)(C)OC2)C1 | -3.45 |
| Cc1noc(C)c1CN1CCCC2(C1)CN(c1nncs1)CCO2 (configuration not stated) | 0.922 |
| O=C(c1n[nH]cc1Cl)N1CCSCC1 | 4.51 |
| COc1cc(C(=O)NCCCO)cc2occc12 | 5.47 |
| Cn1cc(CN2CCc3nc4ccccc4c(=O)n3CC2)cn1 | -1.57 |
| Cc1noc(C)c1-c1nc(C2CCCN(C(=O)CCN)C2)ccc1CO (configuration not stated) | -2.53 |
| O=C(NCc1ccco1)c1cc[n+]([O-])cc1 | 3.33 |
| Cc1c(CCC(=O)N2CCOC(c3cnccn3)C2)cnn1C (configuration not stated) | -1.87 |
| CO[C@@H]1CCC[C@@H](N(C)C(=O)c2cc(F)ccc2F)[C@H]1O | -5.38 |
| O=C(Nc1ccc(Cl)cn1)c1cncc(C2CCNCC2)n1 | -13.5 |
| O=C1CCCN1CCCC(=O)N1CCCC(c2ccn[nH]2)C1 (configuration not stated) | -22.8 |
| CNC(=O)c1cn[nH]c1C1CCN(Cc2ccccc2F)C1 (configuration not stated) | -30.8 |
| CCn1cc(S(=O)(=O)NC2(CN3CCOCC3)CCCCC2)c(C)n1 | 1.88 |
| Cc1ccc2c(c1)CN(C(=O)c1cccs1)C(CN(C)C)CO2 (configuration not stated) | -16.5 |
| COc1ccccc1-c1cc(C(=O)N(C)C)nc2c1cnn2C | 7.83 |
| Cc1ccncc1NS(=O)(=O)c1ccc(Cl)s1 | 0.405 |

| SMILES | cytotoxicity at 10 µM [%] |
| --- | --- |
| COCCOc1cccc(CNCc2ccc(-n3cncn3)nc2)c1 | -11.8 |
| Cc1ccc(F)c(N2CCCC(NS(=O)(=O)CCCF)C2=O)c1 (configuration not stated) | -3.14 |
| COCCN(Cc1coc(-c2ccc(OC)cc2)n1)C1CC1 | 2.1 |
| Cc1cnn(C2CN(Cc3nc4cc(Cl)ccc4n3C)C2)c1 | -1.16 |
| CC(=O)N1CC(C)CN(C(=O)c2cccnc2C)c2ccccc21 (configuration not stated) | 6.45 |
| Cn1cc(C(C)(O)CNc2ccc(Cl)c(C#N)n2)cn1 (configuration not stated) | 3.97 |
| Cc1nc(-c2nnc[nH]2)sc1C(=O)N1CCCC1CC(C)(C)C (configuration not stated) | 12.1 |
| CC(C)(C)OC(=O)NCC(=O)NCc1ccc(Cl)s1 | -11.3 |
| CC(Cc1ccccc1Br)NC(=O)CCS(C)(=O)=O (configuration not stated) | -4.44 |
| O=C(CCC(=O)N1CCOCC1)NCc1cccnc1-n1cccn1 | -3.65 |
| Cc1ccccc1CNC(Cn1cncn1)c1ccccc1 (configuration not stated) | -1.45 |
| CCc1ncc2c(n1)CN(CC(=O)N1CCc3sccc3C1)CC2 | 4.83 |
| CN(Cc1ccc(Cl)cc1)S(=O)(=O)N(C)Cc1cnn(C)c1 | 16.5 |
| Cn1c(NC(=O)CCS(=O)(=O)C2CCCC2)nc2cc(Cl)ccc21 | 7.42 |
| N#Cc1ccc(CSCCN2CCOCC2)cc1 | 4.2 |
| COc1ccccc1C1(CNc2nnc(C)c(C)c2C#N)CCOCC1 | 6.77 |
| COC(=O)[C@H](C)NC(=O)COc1nn(C)c2nc(C)cc(C)c12 | -2.53 |
| Cc1noc(CN(Cc2cccc(C#N)c2)Cc2ccco2)n1 | 0.554 |
| Cc1ccc(C(=O)N(C)CCOc2ccccc2F)c(=O)[nH]1 | -136 |
| O=C1C(Nc2ncccn2)CCN1c1ccccc1OC(F)F (configuration not stated) | 2.88 |
| COc1ccc2c(c1)CCCN(C(C)C(=O)NC(C)C)C2 (configuration not stated) | 9.56 |
| CN(C)C(=O)CCNC(=O)Nc1cccc(Cl)c1-n1cccn1 | 0.399 |
| O=C(CCc1ccc(Br)cc1)NCc1nnc[nH]1 | 0.163 |

| SMILES | cytotoxicity at 10 µM [%] |
| --- | --- |
| Cc1ccc(NCCCNC(=O)NCC2CCS(=O)(=O)C2)nc1 (configuration not stated) | 17.2 |
| CCCc1nnnn1CC(=O)NCc1cccc(C)c1 | -3.94 |
| COc1cccc(C2(NC(=O)CCNC(C)=O)CC2)c1 | 1.6 |
| Cc1nc(C)c(CC(=O)N2CCN(CC(C)C)CC2)c(=O)[nH]1 | -12.3 |
| O=C(NCc1cc(Br)cs1)Nc1cn[nH]c1 | 5.85 |
| CNC(=O)NCC(CO)Cc1cccc(OC(F)(F)F)c1 (configuration not stated) | -1.28 |
| Cn1cc(C(C)(O)CNc2ccccn2)cn1 (configuration not stated) | -43.6 |
| O=C(O)c1ccn(-c2ccccc2NS(=O)(=O)c2ccccc2)n1 | 23 |
| CC(C)(C)OC(=O)NC(C)(C)c1noc(CN2CCCCC2)n1 | 7.57 |
| O=C(c1cnn(-c2ccccc2F)c1)N1CCN(CCO)CC1 | -8.18 |
| CCN1CCN(c2ccc(F)cc2C(C)NCc2noc(C)n2)CC1 (configuration not stated) | 1.8 |
| CC(OCC(F)(F)F)C(=O)N1CCN(S(C)(=O)=O)CC1 (configuration not stated) | -1.33 |
| CCC(CC)c1cc(C(=O)N2CCCC(n3cncn3)C2)on1 (configuration not stated) | -13.1 |
| O=c1cc(Cn2ccnc2)nc2n1CCCN(S(=O)(=O)C1CC1)C2 | 7.95 |
| CC(C)CCCC1CN(C(=O)c2cnc[nH]2)CCO1 (configuration not stated) | 2.83 |
| CN(C)C(=O)N1CCN(C(=O)Nc2nc(-c3ccccc3)ns2)CC1 | -136 |
| CC(C)n1ccnc1Cn1ccc2ncccc2c1=O | -4.65 |
| O=C(Cn1ccnc1)N1CCC(n2cc(-c3cccc(Cl)c3)nn2)CC1 | -23.4 |
| CSc1ccc(-c2nc(CN3CCC(C(N)=O)CC3)c(C)o2)cc1 | 4.58 |
| Cc1[nH]nc(CCC(=O)N2CCc3c(nc[nH]c3=O)C2)c1C | 3.63 |
| COc1ccc(-c2ccnc(N)c2)c(OC)c1 | 17.6 |
| Cc1cccc(OCC2CCCN(C(=O)CCn3ccccc3=O)C2)c1 (configuration not stated) | -0.987 |
| O=C(O)c1ccc(C2CCCN(Cc3ccc(-c4cc[nH]n4)o3)C2)cc1 (configuration not stated) | -2.43 |

| SMILES | cytotoxicity at 10 µM [%] |
| --- | --- |
| NC(=O)C1CCN(C(C(=O)O)c2ccc(Cl)c(C(F)(F)F)c2)CC1 (configuration not stated) | -107 |
| O=C(O)[C@@H]1CN(Cc2c[nH]c(CC3CCCC3)n2)C[C@H]1c1ccncc1 | 1.08 |
| O=C1CC2(CCN(C(=O)Cc3cc4c(cc3Cl)OCCO4)C2)C(=O)N1 (configuration not stated) | 12.7 |
| COc1ccccc1OC1CCN(C(=O)CCCn2ccnc2)CC1 | -183 |
| Cc1nccc(N[C@H]2CN(CC(C)(C)N3CCOCC3)C[C@@H]2C2CC2)n1 | 3.03 |
| Cc1nc[nH]c1CN(Cc1ccccc1)Cc1nccs1 | 2.14 |
| Cc1cc(NCc2cccnc2)n2nc(C)cc2n1 | -0.719 |
| CCCc1nc(C(=O)N2CCCn3nc(CCC(=O)O)cc3C2)cs1 | -9.84 |
| CN(CCO)Cc1nnc(C2CCN(C(=O)c3cccnc3)CC2)n1C | 11.4 |
| O=C(CCc1cccnc1)N(Cc1ccsc1)CC1CCCO1 (configuration not stated) | -11.5 |
| CN(CCO)C[C@@H]1CN(C(=O)c2c(F)cccc2Cl)C[C@@H]1CO | -9 |
| Cc1cc(NCc2cc3n(n2)CCCN(S(C)(=O)=O)C3)ncn1 | -14.3 |
| O=C(NCC1CCOC1)c1csc(-c2ccccc2)n1 (configuration not stated) | -0.755 |
| CN(C)c1ncccc1CNC(=O)NCc1ccc(Cl)s1 | 9.21 |
| Cc1noc(NC(=O)c2ccccc2)n1 | -0.269 |
| CN(Cc1ccco1)C(=O)Nc1cccnc1N1CCCC1 | -5.3 |
| Cc1cc(C)n(CC2CN(CCOc3ccccc3C#N)CCO2)n1 (configuration not stated) | -3.71 |
| Cc1cc(C2CCCN(CCS(=O)(=O)c3ccccc3)C2)n[nH]1 (configuration not stated) | -16.7 |
| CC(C)c1n[nH]c(C(=O)NC(C)c2ccncc2)c1Br (configuration not stated) | -5.85 |
| CS(=O)(=O)c1ccc(C(=O)N2CCCC(n3ccnc3)C2)cc1 (configuration not stated) | -19.4 |
| CC(C)(O)CN1CCN(C(=O)c2cccc(CC#N)c2)CC1 | -13.4 |
| Cc1cc(C)n(CC2CCCCN2C(=O)c2ccc(C(N)=O)cc2)n1 (configuration not stated) | 3.09 |
| CN(C)c1ccc(CNC(=O)NCCc2cn3ccccc3n2)cn1 | -3.06 |

| SMILES | cytotoxicity at 10 µM [%] |
| --- | --- |
| c1csc(-c2noc(CCCN3CCCC3Cn3cncn3)n2)c1 (configuration not stated) | -24.2 |
| CN(C)c1ncccc1CNS(=O)(=O)c1cc(F)cc(F)c1 | -14 |
| Cc1nn(Cc2ccccc2)c(C)c1CNC1CCc2ncnn2C1 (configuration not stated) | -1.04 |
| CCN1CC(C(=O)NCc2cccnc2-n2cccn2)CC1=O (configuration not stated) | 0.796 |
| Cc1nnc(C2Cc3ccccc3CN2Cc2nc(C(C)C)no2)o1 (configuration not stated) | -22 |
| Cn1cnnc1C1CCCN(C(=O)c2cc(Cl)c(Cl)n2C)C1 (configuration not stated) | -4.9 |
| CC(c1nc(C2CC2)no1)N1CCN(Cc2cccc(F)c2F)CC1 (configuration not stated) | -4.93 |
| O=C(c1cccc2c1OCCO2)N1CCCC(n2ccnc2)C1 (configuration not stated) | -6.92 |
| Cc1cc(N2CCN(Cc3cn(C)nc3C)CC2)cc(C2CCCN2)n1 (configuration not stated) | 0.525 |
| CNC(=O)C1Cn2ccnc2C2(CCN(C(=O)CC3CCCC3)CC2)O1 (configuration not stated) | -145 |
| Cc1noc(C)c1CN1C[C@@H]2C[C@@H](C)O[C@@H]2C1 | 4.06 |
| O=C(c1ccncn1)N1CCC[C@]2(C[C@H](Oc3ncccc3F)CO2)C1 | -0.588 |
| CNC(=O)[C@H]1C[C@@H]2CN(S(=O)(=O)c3ccc(C)cc3)C[C@@H]2N1C | -2.19 |
| CCS(=O)(=O)N1CCC2(CC1)CC[C@@]1(C(=O)N(C)C)CN(C)C[C@@H]21 | 10.4 |
| CC1c2ncc(CNC(=O)C3CC3)n2CCN1Cc1ccsc1 (configuration not stated) | 1.06 |
| Cc1cccc(-c2nnn3c2COC(CNCc2nccs2)C3)c1 (configuration not stated) | 4.51 |
| Cc1ccc(C(=O)N2C[C@H]3CCC[C@@]3(COc3ccccn3)C2)nc1 | -2.23 |
| O=C([C@@H]1COC[C@H]2CN(c3ccncn3)C[C@H]21)N1CCCC1 | -133 |
| CNC(=O)c1nc2c(s1)CCN(C(=O)c1cccnc1)CC2 | 6 |
| Cc1cccc(CN2CCc3ncnc(N4CCOCC4)c3CC2)n1 | -4.95 |
